Consider 14 compounds from ChEMBL document CHEMBL2062438, “Probing the structural requirements for vitamin D3 inhibition of the hedgehog signaling pathway” (Bioorg Med Chem Lett, 2012).

Broadly, the GI50 is the concentration that inhibits growth by half.

Data set [1] has as its system HT-29. The experiment in a line: Growth inhibition of human HT-29 cells overexpressing VDR gene after 72 hrs by MTS assay. It counts as functional. To be noted: HT-29, 72 h. Summed up:
(§1)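 Cells seeded at 3000/well, incubated overnight at 37 °C in 5% CO2, then treated in triplicate at varying concentrations in 1% DMSO final for 72 h. Viable cells read by MTS. GI50 given as mean ± SEM of at least two separate experiments.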

In data set [2] the test system is HT-29. The experiment in a line: Upregulation of CYP24A1 mRNA expression in human HT-29 cells at 10 uM after 24 hrs by RT-PCR analysis relative to DMSO-treated control. It counts as functional.
For data set [3], the target named is T1, Vitamin D3 receptor (Homo sapiens, UniProt P11473).
T1 sequence (P11473 whole entry): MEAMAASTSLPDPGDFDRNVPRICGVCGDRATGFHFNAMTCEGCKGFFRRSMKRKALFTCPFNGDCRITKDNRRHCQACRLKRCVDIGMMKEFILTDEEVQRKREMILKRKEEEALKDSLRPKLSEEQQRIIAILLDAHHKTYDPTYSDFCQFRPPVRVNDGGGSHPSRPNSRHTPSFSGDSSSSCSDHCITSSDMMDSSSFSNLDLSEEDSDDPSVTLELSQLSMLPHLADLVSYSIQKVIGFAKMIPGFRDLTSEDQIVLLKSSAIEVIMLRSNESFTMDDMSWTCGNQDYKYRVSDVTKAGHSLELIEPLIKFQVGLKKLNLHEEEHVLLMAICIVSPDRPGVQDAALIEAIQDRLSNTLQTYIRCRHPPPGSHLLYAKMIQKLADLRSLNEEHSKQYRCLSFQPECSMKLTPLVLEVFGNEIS
Nature of the data set: Binding affinity to full length human VDR by fluorescence polarization-based competitive assay. The class given is ADME. Summed up: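 Competitive fluorescence polarization binding using full-length human VDR and a tight-binding fluorescent VDR ligand; analogues tested at 50 and 100 µM.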
(In general: In fluorescence polarisation assays a small probe gives low polarisation when free and higher when bound to something large.)

Data set [4] can be described thus: Down-regulation of Gli1 mRNA expression in human U87MG cells at 10 uM after 24 hrs by RT-PCR analysis relative to DMSO-treated control. It counts as functional, cell-based. Conditions: U-87MG ATCC.
The target in data set [5] is Protein smoothened (Homo sapiens) (UniProt Q99835). The experiment in a line: Inhibition of SMO expressed in mouse C3H10T1/2 cells assessed as down-regulation of Gli1 mRNA expression at 5 uM after 24 hrs by RT-PCR analysis relative to oxysterol. The class given is cell-based. Set-up: scale not given: the % may be the effect or the level left. Conditions: C3H 10T1/2. Summed up:
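Hh-dependent C3H10T1/2 cells, with the pathway activated by oxysterol, co-treated with analogue at 5 µM for 24 h. Endogenous Gli1 mRNA is reported as % of the oxysterol control, set at 100%.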

Data set [6] can be described thus: Growth inhibition of human U87MG cells after 72 hrs by MTS assay. It counts as functional, U-87MG ATCC. Conditions: U-87 MG. Summed up:
as §1
For orientation: Tetrazolium assays rely on reduction of a dye to a coloured formazan, in cell work by metabolically active cells.

The nature of data set [7]: Upregulation of CYP24A1 mRNA expression in human U87MG cells at 10 uM after 24 hrs by RT-PCR analysis relative to DMSO-treated control. It counts as functional, cell-based. To be noted: U-87MG ATCC.
Data set [8] has as its target T1, Vitamin D3 receptor. The experiment in a line: Binding affinity to full length human VDR expressed in mouse C3H10T1/2 cells assessed as upregulation of CYP24A1 mRNA expression at 5 uM after 24 hrs by RT-PCR analysis relative to control. It counts as ADME, cell-based. To be noted: c3h 10t1/2, 24 h. Put shortly:
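Mouse C3H10T1/2 cells treated with analogue at 5 µM for 24 h. Cyp24A1 mRNA was measured and expressed relative to DMSO control, which was set to 1.0.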

Data set [9] deals with HT-29. The experiment in a line: Down-regulation of Gli1 mRNA expression in human HT-29 cells at 10 uM after 24 hrs by RT-PCR analysis relative to DMSO-treated control. The class given is functional.
For the next data set, the system named is U-87 MG. Nature of the data set: Ratio of CYP24A1 mRNA upregulation in human […] cells to upregulation of CYP24A1 mRNA in human U87MG cells. The class given is functional, U-87MG ATCC.

Sequence of Protein smoothened (Homo sapiens) (Q99835 whole entry): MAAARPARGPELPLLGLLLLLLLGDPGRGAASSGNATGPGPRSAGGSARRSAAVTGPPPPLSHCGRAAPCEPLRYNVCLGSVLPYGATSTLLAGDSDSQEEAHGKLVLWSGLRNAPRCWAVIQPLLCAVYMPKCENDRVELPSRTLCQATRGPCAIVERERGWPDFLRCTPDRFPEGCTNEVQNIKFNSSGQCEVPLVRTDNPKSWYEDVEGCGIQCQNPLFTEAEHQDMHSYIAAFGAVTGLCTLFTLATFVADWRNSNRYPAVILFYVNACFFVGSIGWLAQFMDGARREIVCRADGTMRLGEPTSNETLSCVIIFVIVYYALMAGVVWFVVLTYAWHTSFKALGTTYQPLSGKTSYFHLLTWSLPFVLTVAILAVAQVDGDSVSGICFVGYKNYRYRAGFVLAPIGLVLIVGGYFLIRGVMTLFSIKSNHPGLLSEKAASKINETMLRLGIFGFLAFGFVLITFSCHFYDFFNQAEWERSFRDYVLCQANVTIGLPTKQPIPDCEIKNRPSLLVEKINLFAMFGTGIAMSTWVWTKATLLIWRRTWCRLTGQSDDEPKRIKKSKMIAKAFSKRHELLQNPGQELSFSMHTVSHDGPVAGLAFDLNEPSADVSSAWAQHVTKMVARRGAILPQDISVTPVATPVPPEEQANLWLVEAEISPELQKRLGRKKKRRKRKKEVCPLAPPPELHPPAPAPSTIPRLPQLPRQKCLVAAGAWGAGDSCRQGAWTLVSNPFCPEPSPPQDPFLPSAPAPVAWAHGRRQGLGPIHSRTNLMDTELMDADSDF

`C=C1CC[C@H](O)C/C1=C/C(O)C1(O)CCC[C@]2(C)[C@@H]([C@H](C)CCCC(C)C)CC[C@@H]12` (some centres not stated): the GI50 was more than 100 µM in the data set on HT-29 [1] and 25.9 µM in data set [6]. The “fold change (FC)” value in the data set with HT-29 [2] was found to be 1.2; in data set [4] it was 1.1; in data set [7] it was 0.5; in the data set on HT-29 [9], 0.9. Besides, the Activity at Vitamin D3 receptor [3] is more than 100 µM; in data set [5] it was 144%; on Vitamin D3 receptor [8], 6.7.
In the case of `C=C1CC[C@H](O)C/C1=C/C=C1\CCC[C@]2(C)[C@@H]([C@H](C)/C=C/[C@H](C)C(C)C)CC[C@@H]12` [ERGOCALCIFEROL], the GI50 with HT-29 [1] is more than 100 µM; in [6], 33.7 µM. Further, the “fold change (FC)” value in the data set with HT-29 [2] was found to be 10902; in data set [4] it was 0.9; in data set [7], 49.6; in the data set with HT-29 [9] it was 1.1. The Activity is more than 100 µM at Vitamin D3 receptor [3], 28.1% in [5] and 2410 on Vitamin D3 receptor [8]. Also, the Ratio in the data set on U-87 MG is reported as 25.
In the case of `CC(C)CCC[C@@H](C)[C@H]1CCC2=CCCC[C@@]21C`, the GI50 (in the data set on HT-29 [1]; in data set [6]) was more than 100 µM throughout. Further, the “fold change (FC)” value came to 1.1 in the data set on HT-29 [2], 1 in data set [4], 0.5 in data set [7] and 1.1 with HT-29 [9]. Further, the Activity at Vitamin D3 receptor [3] was more than 100 µM; in data set [5], 111%; at Vitamin D3 receptor [8], 2.3.
Consider `CC(C)CCC[C@@H](C)[C@H]1CC[C@H]2C(=O)CCC[C@]12C`, for which the values for the GI50 (in the data set with HT-29 [1]; in data set [6]) were more than 100 µM and 12.1 µM, respectively. Further, the “fold change (FC)” value in the data set with HT-29 [2] came out at 1; in [4] it was 0.9; in [7] it was 0.5; in the data set on HT-29 [9], 1.1. Further, the values for the Activity (on Vitamin D3 receptor [3]; in [5]; at Vitamin D3 receptor [8]) were more than 100 µM, 66.1% and 3, respectively.
With `C=C1CC[C@H](O)C/C1=C\C=C1/CCC[C@]2(C)[C@@H]([C@H](C)CCCC(C)C)CC[C@@H]12`, the GI50 was more than 100 µM in the data set on HT-29 [1] and 46 µM in data set [6]. For the same compound, the “fold change (FC)” value was found to be 27.5 in the data set on HT-29 [2], 1.1 in data set [4], 33.8 in data set [7] and 1.2 with HT-29 [9]. Further, the Activity is more than 100 µM on Vitamin D3 receptor [3], 69.7% in data set [5] and 43.5 on Vitamin D3 receptor [8].
As to `C=C1CC[C@H](O)C/C1=C/C=C1\CCC[C@]2(C)[C@@H]([C@H](C)CCCC(C)C)CC[C@@H]12` [CHOLECALCIFEROL], the values for the GI50 (in the data set on HT-29 [1]; in [6]) were 68.5 µM and 23.2 µM, respectively. For the same compound, the “fold change (FC)” value with HT-29 [2] was determined as 14697; in data set [4] it was 0.7; in data set [7], 12.2; with HT-29 [9], 1.3. In addition, the Activity was more than 100 µM at Vitamin D3 receptor [3] and 8340 on Vitamin D3 receptor [8]. In the data set with U-87 MG, the Ratio worked out at 10000.
Take `CC(C)[C@@H](C)/C=C/[C@@H](C)[C@H]1CC[C@H]2[C@@H](O)CCC[C@]12C`: the GI50 in the data set on HT-29 [1] came out at 49.7 µM; in data set [6], 19 µM. The “fold change (FC)” value was found to be 0.7 in the data set on HT-29 [2], 0.8 in [4], 0.3 in data set [7] and 0.9 in the data set with HT-29 [9]. In addition, the Activity at Vitamin D3 receptor [3] was more than 100 µM; in [5], 32.1%; at Vitamin D3 receptor [8] it was 2.3.
Turning to `CC(C)CCC[C@@H](C)[C@H]1CC[C@H]2[C@@H](O)CCC[C@]12C`, the values for the GI50 (with HT-29 [1]; in data set [6]) were 66.5 µM and 5.7 µM, respectively. Besides, the “fold change (FC)” value in the data set with HT-29 [2] was determined as 1.1; in data set [4], 0.7; in [7], 0.4; in the data set with HT-29 [9], 1.1. In addition, the Activity was more than 100 µM on Vitamin D3 receptor [3], 46.4% in [5] and 3.6 on Vitamin D3 receptor [8].
Turning to `CC(C)CCC[C@@H](C)[C@H]1CC[C@H]2C(CCC3C[C@@H](O)CCC3C)CCC[C@]12C` (some centres not stated), the GI50 (in the data set on HT-29 [1]; in [6]) was more than 100 µM throughout. For the same compound, the “fold change (FC)” value in the data set on HT-29 [2] turned out to be 1.4; in data set [4], 0.8; in data set [7] it was 0.8; with HT-29 [9], 1.4. The values for the Activity (on Vitamin D3 receptor [3]; in data set [5]; at Vitamin D3 receptor [8]) were more than 100 µM, 82.1% and 1.5, respectively.
In the case of `C=C1CC[C@H](O)C/C1=C/C=C1\CCC[C@]2(C)[C@@H]([C@H](C)CO)CC[C@@H]12`, the GI50 (in the data set with HT-29 [1]; in [6]) was more than 100 µM throughout. Also, the “fold change (FC)” value with HT-29 [2] turned out to be 69.1; in [4], 1; in data set [7], 4.8; in the data set on HT-29 [9], 2.7. In addition, the Activity on Vitamin D3 receptor [3] was more than 100 µM; in data set [5], 80%; on Vitamin D3 receptor [8], 1350.
In the case of `C[C@H](CO)[C@H]1CC[C@H]2[C@@H](O)CCC[C@]12C`, the concentration for 50% growth inhibition (GI50) (in the data set with HT-29 [1]; in data set [6]) was more than 100 µM throughout. For the same compound, the “fold change (FC)” value in the data set with HT-29 [2] was 1; in data set [4], 1; in data set [7] it was 0.7; in the data set with HT-29 [9], 1.2. Moreover, the Activity is more than 100 µM on Vitamin D3 receptor [3], 87.6% in [5] and 4.1 on Vitamin D3 receptor [8].
`C=C1CC[C@H](O)C/C1=C\C=C1/CCC[C@]2(C)[C@@H]([C@H](C)CO)CC[C@@H]12`: the concentration for 50% growth inhibition (GI50) in the data set on HT-29 [1] was more than 100 µM; in data set [6] it was 88.8 µM. Further, the “fold change (FC)” value with HT-29 [2] stood at 3.3; in [4] it was 0.8; in data set [7] it was 0.8; with HT-29 [9], 1.3. For the same compound, the Activity is more than 100 µM on Vitamin D3 receptor [3], 66.7% in [5] and 12.5 on Vitamin D3 receptor [8].
Take `C=C1CCC=C/C1=C/C=C1\CCC[C@]2(C)[C@@H]([C@H](C)CCCC(C)C)CC[C@@H]12`: the GI50 is more than 100 µM with HT-29 [1] and 48.5 µM in [6]. Further, the “fold change (FC)” value in the data set on HT-29 [2] was found to be 1.9; in [4], 1; in data set [7] it was 0.9; in the data set with HT-29 [9], 1.8. Besides, the results for the Activity (at Vitamin D3 receptor [3]; in [5]; at Vitamin D3 receptor [8]) were more than 100 µM, 79.4% and 3, respectively.
In the case of `C=C1CC[C@H](O)C/C1=C/CO`, the GI50 (in the data set on HT-29 [1]; in data set [6]) was more than 100 µM each time. Further, the “fold change (FC)” value with HT-29 [2] came to 0.7; in data set [4], 0.9; in [7], 0.6; in the data set on HT-29 [9], 0.9. In addition, the Activity was more than 100 µM on Vitamin D3 receptor [3], 80.9% in data set [5] and 2 on Vitamin D3 receptor [8].
